High-throughput results from PubChem.
Yeast growth inh: growth inhibitors of yeast BB579 in restrictive medium, primary screen, yeast lifespan-shortening project, S. cerevisiae; 140,000 tested, 0.51% active; inhibition, % at 10 µM; AID 804, 2007; OD615, 48 h;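 active = inhibition above a set limit, 3 SD over the mean compound inhibition, cut at about 44% in these data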
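Assay system – yeast BB579 (DeaD) · Dosing – single compound dose of 10 µM, 0.25% DMSO final · Detection – OD615 turbidity measurement · Buffer or medium – CSMM-D restrictive synthetic medium containing dextrose (glucose) · Benchmarks – positive control amphotericin B 10 µg/mL · Incubation – 48 h exposure, 30 °C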
TbHK1 inh: Trypanosoma brucei hexokinase 1 inhibitors, primary screen, biochemical, G6PDH-coupled NADH absorbance, MLSCN library. recombinant TbHK1, G6PDH-coupled NADH A340. inhibition, % at 10 µM. 220,000 tested, 0.11% active;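 active = inhibition of 50% or more in the single-dose primary screen; inactive = inhibition below 50%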
SDO1 yeast rescue: growth rescue of sdo1-depleted yeast, primary screen, S. cerevisiae, bone marrow failure model | S. cerevisiae sdo1-depleted JHY4D growth rescue, OD600 30 h; hits give high values; pdr5 snq2 efflux-pump mutant strain | z-score at 10 µM | 140,000 tested, 0.21% active | AID 817, 2007;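 active = z-score above 3 at both the 24 hr and the 30 hr optical density reads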;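 note: z-score against mean and SD of all compound wells on the same plate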
NCF1 inh: p47phox/p22phox peptide binding inhibitors, primary screen, biochemical, uHTS, NADPH oxidase regulatory subunit; 220,000 tested, 0.53% active; inhibition, % at 24.7 µM; fluorescence polarization, 2 h; Neutrophil cytosol factor 1 (Homo sapiens), P14598; AID 1274, 2008;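 active = inhibition above about 30%, limit read from the data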;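 note: 0% = p47phox with labelled peptide and 100% = labelled peptide alone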
Yeast lifespan up: compounds extending yeast replicative lifespan, primary screen, S. cerevisiae, OD615; AID 775, 2007; 130,000 tested, 0.68% active; S. cerevisiae growth with nicotinamide; deaD strain in restrictive glucose medium; inhibition of the nicotinamide effect, % at 10 µM;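 active = inhibition above a set limit, placed 3 SD over the median of all compounds, cut at about 26% in these data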;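 note: 0% = nicotinamide-treated wells and 100% = cells grown without nicotinamide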
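assay system = DeaD-strain S. cerevisiae | measured by = absorbance at 615 nm | probe or stimulus = nicotinamide 1.5 mM | buffer or medium = CSMM-D glucose medium, restrictive | times = 48 h at 30 °C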
RBBP9 inh: human RBBP9 inhibitors, primary screen, biochemical, fluorescence polarization, FP-Rh probe, HTS; recombinant RBBP9; inhibition, % at 7.94 µM; 220,000 tested, 0.2% active;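 active = inhibition above the campaign mean of all tested compounds plus 3 SD, cut at about 14% in these data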;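 note: plate controls were DMSO wells with RBBP9 for no effect and wells lacking RBBP9 protein for full effect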
Target sequence (O75884 whole entry, looked up): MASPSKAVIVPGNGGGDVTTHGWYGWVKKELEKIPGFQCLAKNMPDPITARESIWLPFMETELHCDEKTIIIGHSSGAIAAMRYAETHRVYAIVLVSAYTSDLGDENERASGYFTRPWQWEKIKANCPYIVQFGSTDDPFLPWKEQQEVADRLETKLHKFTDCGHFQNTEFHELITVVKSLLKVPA
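Test system: recombinant human RBBP9. Quantity: 2.5 µM RBBP9 dispensing solution, before mixing. Detection: FP readout at 525/598 nm. Reagent: Serine-hydrolase probe FP-Rh, 375 nM pre-mixing. Measure: % inhibition. Control set: DMSO-treated enzyme wells and wells lacking RBBP9. Buffer or medium: Tris-NaCl-Pluronic buffer, pH 8.0. Times: preincubation 30 min plus labeling 45 min at 25 °C.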
RBBP9 inh conf: human RBBP9 inhibitors, retest, confirmation, biochemical, fluorescence polarization, FP-Rh probe, triplicate; shares compounds with RBBP9 inh; recombinant RBBP9; inhibition, % at 7.94 µM; 410 tested, 36% active; AID 1537, 2009;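 active = inhibition above the hit cutoff derived for the primary screen, cut at about 15% in these data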;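 note: 0% = RBBP9 with DMSO and 100% = wells lacking RBBP9 protein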
* hit, by the source's call; . = no result given. Compounds with a hit are over-represented: about 1.6% of the library has one in this group of screens.

SMILES	Yeast growth inh	TbHK1 inh	SDO1 yeast rescue	NCF1 inh	Yeast lifespan up	RBBP9 inh	RBBP9 inh conf
CON(C)S(=O)(=O)c1ccc2c(c1)N(Cc1ccc(C)cc1)C(=O)C1CCCN21 (stereo not drawn)	.	-11	.	-78	.	-8	.
CCN(CC)CCN1C(=O)C(=O)/C(=C(/O)c2ccc3c(c2)CC(C)O3)C1c1ccc(OC)cc1 (stereo not drawn)	.	-36	.	-16	.	-20	.
Oc1ccc(-c2csc(Nc3ncccn3)n2)cc1O	.	-1	.	3	.	20*	40*
Cc1ccc(S(=O)(=O)Nc2ccc3oc(=O)sc3c2)c(C)c1	-20	4	-1.7	-4	-5	20*	16*
COc1cc(-c2nc3ccccn3c2/N=C/c2ccc(F)cc2)ccc1O	.	-14	.	-5	.	16*	11
Cn1ncnc1SCc1cn2cccnc2n1	.	6	.	-2	.	-2	.
O=[N+]([O-])c1ccc(O)c2cccnc12	.	-11	.	-3	.	-4	.
O=C(COc1cccc(Br)c1)N/N=C1\CCCc2ccccc21	.	2	.	5	.	-8	.
CC1(C)CC(=O)C(C=NCCN2CCN(C(=O)c3ccccc3)CC2)=C(O)C1	-75	4	0.48	-12	7	-7	.
